Reference: ChEMBL document CHEMBL4002602, “Design, Synthesis of Novel, Potent, Selective, Orally Bioavailable Adenosine A2A Receptor Antagonists and Their Biological Evaluation” (J Med Chem, 2017)
pIC50, pKi: −log10 of the molar value. Activity calls are given as the source filed them. No cut-off for these calls is given here.

How the values were obtained:
CYP1A2 = CYP1A2 (Homo sapiens, UniProt P05177); assay: Inhibition of CYP1A2 in human liver microsomes at 5 to 25 uM using phenacetin as substrate preincubated for 5 mins with substrate followed by NADPH addition measured after 10 mins by LC-MS/MS analysis; format: ADME; conditions: human liver microsomes, probe phenacetin
[1] = biological target: T1, Adenosine receptor A3 (Homo sapiens) (UniProt P0DMS8); assay: Displacement of [3H]-HEMADO from human adenosine A3 receptor expressed in HEK293 cell membranes at 30 uM measured after 90 mins
T1 sequence (whole entry): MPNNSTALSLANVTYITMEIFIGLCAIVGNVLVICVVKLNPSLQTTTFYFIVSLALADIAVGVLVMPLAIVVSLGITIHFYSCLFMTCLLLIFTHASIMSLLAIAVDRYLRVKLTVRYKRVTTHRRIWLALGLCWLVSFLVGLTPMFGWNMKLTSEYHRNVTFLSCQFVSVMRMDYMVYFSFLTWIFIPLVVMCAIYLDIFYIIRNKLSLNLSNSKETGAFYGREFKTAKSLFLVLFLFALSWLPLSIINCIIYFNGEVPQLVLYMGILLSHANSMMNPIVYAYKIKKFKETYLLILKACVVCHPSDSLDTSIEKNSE

[2] = biological target: T2, Adenosine receptor A1 (Homo sapiens) (UniProt P30542); assay: Antagonist activity at human adenosine A1 receptor expressed in HEK293 cell membranes assessed as decrease in CPA/forskolin-induced cAMP level at 30 uM pretreated for 15 mins followed by agonist addition for 15 mins and subsequent forskolin stimulation measured after 30 mins; format: functional, cell-based
T2 sequence (whole entry): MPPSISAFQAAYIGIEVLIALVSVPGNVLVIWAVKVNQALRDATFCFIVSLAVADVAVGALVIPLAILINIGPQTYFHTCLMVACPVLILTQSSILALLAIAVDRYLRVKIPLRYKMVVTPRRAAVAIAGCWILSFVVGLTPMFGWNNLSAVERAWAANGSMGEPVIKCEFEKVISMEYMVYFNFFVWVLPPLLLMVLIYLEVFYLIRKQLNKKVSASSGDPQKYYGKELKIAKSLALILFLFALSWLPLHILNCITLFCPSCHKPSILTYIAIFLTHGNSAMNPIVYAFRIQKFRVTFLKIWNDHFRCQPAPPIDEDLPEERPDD
Method in brief: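 Whole HEK-A1 cells were seeded overnight and then pretreated with 1 U/ml ADA for 90 min at 37 °C and 5% CO2. Compound was added for 15 min, then 1 nM CPA for 15 min, then forskolin for 30 min, at room temperature in incomplete DMEM with ADA and 20 μM rolipram. cAMP was read by HTRF (620/665 nm). Compounds ran at 12 concentrations in triplicate, with 10 or 30 μM as the top concentration.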

[3] = Half-life in rat hepatocytes at 1 uM by LC-MS/MS analysis; format: ADME, cell-based, Hepatocyte
[4] = Metabolic stability in rat hepatocytes assessed as parent compound remaining at 1 uM measured at 60 mins post dose by LC-MS/MS analysis; format: ADME, cell-based, Hepatocyte; conditions: read-out: Stability
[5] = Apparent permeability across apical to basolateral side in human Caco2 cells at 5 uM after 90 mins; format: ADME, cell-based; conditions: Caco-2
HepG2 = assay: Cytotoxicity against human HepG2 cells; format: cell-based
Rattus norvegicus = assay: Clearance in Wistar rat at 3 mg/kg, iv by LC/MS/MS analysis relative to hepatic blood flow; format: ADME, organism-based; conditions: in vivo
CYP2C9 = CYP2C9 (Homo sapiens, UniProt P11712); assay: Inhibition of CYP2C9 in human liver microsomes at 5 to 25 uM using diclofenac as substrate preincubated for 5 mins with substrate followed by NADPH addition measured after 10 mins by LC-MS/MS analysis; format: ADME; conditions: human liver microsomes, probe diclofenac
CYP2C19 = CYP2C19 (Homo sapiens, UniProt P33261); assay: Inhibition of CYP2C19 in human liver microsomes at 5 to 25 uM using (S)mephenytoin as substrate preincubated for 5 mins with substrate followed by NADPH addition measured after 40 mins by LC-MS/MS analysis; format: ADME; conditions: human liver microsomes, probe (S)-mephenytoin
CYP2D6 = CYP2D6 (Homo sapiens, UniProt P10635); assay: Inhibition of CYP2D6 in human liver microsomes at 5 to 25 uM using dextromethorphan as substrate preincubated for 5 mins with substrate followed by NADPH addition measured after 10 mins by LC-MS/MS analysis; format: ADME; conditions: human liver microsomes, probe dextromethorphan
CYP3A = CYP3A (Homo sapiens, UniProt P08684+P20815+P24462+Q9HB55); assay: Inhibition of CYP3A in human liver microsomes at 5 to 25 uM using testosterone as substrate preincubated for 5 mins with substrate followed by NADPH addition measured after 10 mins by LC-MS/MS analysis; format: ADME; conditions: human liver microsomes, probe testosterone
Adenosine receptor A1 = biological target: T3, Adenosine receptor A1 (Homo sapiens, UniProt P30542); assay: Antagonist activity at human adenosine A1 receptor expressed in HEK293 cell membranes assessed as decrease in CPA/forskolin-induced cAMP level pretreated for 15 mins followed by agonist addition for 15 mins and subsequent forskolin stimulation measured after 30 mins; format: functional, cell-based
T3 sequence (P30542 whole entry): T2 sequence (whole entry)
Method in brief: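 HTRF cAMP assay in overnight-seeded HEK cells expressing human A1, A2A or A2B, pretreated with ADA 1 U/ml for 90 min at 37 °C. Cells were given compound at increasing concentrations for 15 min, then agonist at room temperature in incomplete DMEM with ADA: CPA 1 nM, 15 min (A1); CGS-21680 10 nM, 30 min (A2A); NECA 70 nM, 15 min (A2B). Rolipram 20 μM for A1 and A2A; forskolin 30 min for A1 only. 12 concentrations, triplicates; IC50/Ki by curve fitting.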

[6] = biological target: T4, Adenosine receptor A2b (Homo sapiens) (UniProt P29275); assay: Antagonist activity at human adenosine A2B receptor expressed in HEK293 cell membranes assessed as decrease in NECA/forskolin-induced cAMP level at 10 uM pretreated for 15 mins followed by agonist addition for 15 mins and subsequent forskolin stimulation measured after 30 mins; format: functional, cell-based
T4 sequence (whole entry): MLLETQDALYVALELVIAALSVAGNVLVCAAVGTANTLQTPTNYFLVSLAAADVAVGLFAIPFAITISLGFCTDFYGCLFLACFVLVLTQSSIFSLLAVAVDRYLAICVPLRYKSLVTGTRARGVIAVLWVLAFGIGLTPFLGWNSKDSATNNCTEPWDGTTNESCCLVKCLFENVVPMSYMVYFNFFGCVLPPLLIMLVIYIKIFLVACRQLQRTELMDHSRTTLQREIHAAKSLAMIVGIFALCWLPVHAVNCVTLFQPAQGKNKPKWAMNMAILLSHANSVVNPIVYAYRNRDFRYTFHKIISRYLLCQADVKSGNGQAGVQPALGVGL
Method in brief: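 Whole HEK-A2B cells were seeded overnight and then pretreated with 1 U/ml ADA for 90 min at 37 °C and 5% CO2. Compound was added for 15 min, then 70 nM NECA for 15 min, at room temperature with mixing in incomplete DMEM with ADA. cAMP was read by HTRF (620/665 nm). Compounds ran at 12 concentrations in triplicate, with 10 μM as the highest tested concentration.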

hERG (KCNH2) = hERG (KCNH2) (Homo sapiens, UniProt Q12809); assay: Inhibition of [3H]-astemizole binding to human ERG at 3 uM after 2 hrs by liquid scintillation counting method relative to control; conditions: probe [3H]-astemizole
hERG (KCNH2), sequence (Q12809 whole entry): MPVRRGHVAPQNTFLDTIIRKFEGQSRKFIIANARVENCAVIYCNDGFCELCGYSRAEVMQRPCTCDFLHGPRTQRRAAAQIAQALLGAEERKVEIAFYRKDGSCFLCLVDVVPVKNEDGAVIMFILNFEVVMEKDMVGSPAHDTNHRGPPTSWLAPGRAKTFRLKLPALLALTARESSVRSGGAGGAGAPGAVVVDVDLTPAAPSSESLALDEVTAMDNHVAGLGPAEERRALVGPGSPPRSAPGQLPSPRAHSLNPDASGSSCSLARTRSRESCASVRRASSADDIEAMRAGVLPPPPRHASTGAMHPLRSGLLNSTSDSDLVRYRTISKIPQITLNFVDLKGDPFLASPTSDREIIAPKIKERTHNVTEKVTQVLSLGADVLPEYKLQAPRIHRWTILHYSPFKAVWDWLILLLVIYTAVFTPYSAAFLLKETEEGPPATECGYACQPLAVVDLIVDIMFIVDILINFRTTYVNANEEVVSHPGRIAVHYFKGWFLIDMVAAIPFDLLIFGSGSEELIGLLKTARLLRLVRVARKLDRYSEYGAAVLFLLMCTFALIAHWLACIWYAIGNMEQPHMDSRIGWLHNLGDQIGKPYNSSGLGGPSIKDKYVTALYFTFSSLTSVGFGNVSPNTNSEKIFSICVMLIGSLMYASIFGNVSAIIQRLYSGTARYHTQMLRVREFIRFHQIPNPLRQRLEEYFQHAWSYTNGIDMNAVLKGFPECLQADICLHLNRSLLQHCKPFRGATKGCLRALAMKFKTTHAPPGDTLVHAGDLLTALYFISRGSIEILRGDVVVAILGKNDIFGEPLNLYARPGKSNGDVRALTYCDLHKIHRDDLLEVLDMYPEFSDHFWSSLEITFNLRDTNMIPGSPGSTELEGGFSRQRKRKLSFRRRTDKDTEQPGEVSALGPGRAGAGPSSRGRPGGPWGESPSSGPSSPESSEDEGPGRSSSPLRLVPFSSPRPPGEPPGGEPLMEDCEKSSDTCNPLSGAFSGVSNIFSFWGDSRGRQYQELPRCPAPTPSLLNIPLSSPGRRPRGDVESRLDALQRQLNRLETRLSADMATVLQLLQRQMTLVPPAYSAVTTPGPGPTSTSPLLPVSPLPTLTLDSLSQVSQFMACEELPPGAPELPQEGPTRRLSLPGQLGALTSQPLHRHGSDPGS

CYP2C9, sequence (P11712 whole entry): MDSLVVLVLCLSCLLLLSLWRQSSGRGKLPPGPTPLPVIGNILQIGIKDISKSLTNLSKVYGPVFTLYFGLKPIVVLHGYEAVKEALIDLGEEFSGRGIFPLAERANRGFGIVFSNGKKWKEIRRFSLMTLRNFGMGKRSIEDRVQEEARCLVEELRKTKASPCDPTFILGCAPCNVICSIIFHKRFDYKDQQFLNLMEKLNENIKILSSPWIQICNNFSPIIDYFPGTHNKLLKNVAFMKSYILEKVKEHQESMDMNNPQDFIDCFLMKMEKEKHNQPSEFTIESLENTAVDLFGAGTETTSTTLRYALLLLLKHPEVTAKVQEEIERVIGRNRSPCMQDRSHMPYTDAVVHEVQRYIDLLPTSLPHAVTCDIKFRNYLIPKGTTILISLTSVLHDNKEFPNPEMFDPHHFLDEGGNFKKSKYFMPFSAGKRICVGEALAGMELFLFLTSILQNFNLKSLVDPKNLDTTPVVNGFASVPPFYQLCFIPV
CYP2D6, sequence (P10635 whole entry): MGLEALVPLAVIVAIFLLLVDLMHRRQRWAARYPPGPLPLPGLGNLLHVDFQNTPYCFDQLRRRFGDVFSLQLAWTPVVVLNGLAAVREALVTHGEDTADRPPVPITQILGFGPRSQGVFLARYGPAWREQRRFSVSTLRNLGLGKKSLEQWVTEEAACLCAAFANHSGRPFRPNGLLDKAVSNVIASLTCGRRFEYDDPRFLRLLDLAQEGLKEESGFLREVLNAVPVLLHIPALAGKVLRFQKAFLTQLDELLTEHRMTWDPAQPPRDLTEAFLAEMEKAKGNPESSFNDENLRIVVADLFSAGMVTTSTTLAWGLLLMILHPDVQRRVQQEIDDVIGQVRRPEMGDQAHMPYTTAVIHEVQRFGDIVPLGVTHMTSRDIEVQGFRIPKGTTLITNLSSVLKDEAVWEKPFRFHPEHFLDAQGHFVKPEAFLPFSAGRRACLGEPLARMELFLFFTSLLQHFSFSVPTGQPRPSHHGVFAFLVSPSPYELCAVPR
CYP1A2, sequence (P05177 whole entry): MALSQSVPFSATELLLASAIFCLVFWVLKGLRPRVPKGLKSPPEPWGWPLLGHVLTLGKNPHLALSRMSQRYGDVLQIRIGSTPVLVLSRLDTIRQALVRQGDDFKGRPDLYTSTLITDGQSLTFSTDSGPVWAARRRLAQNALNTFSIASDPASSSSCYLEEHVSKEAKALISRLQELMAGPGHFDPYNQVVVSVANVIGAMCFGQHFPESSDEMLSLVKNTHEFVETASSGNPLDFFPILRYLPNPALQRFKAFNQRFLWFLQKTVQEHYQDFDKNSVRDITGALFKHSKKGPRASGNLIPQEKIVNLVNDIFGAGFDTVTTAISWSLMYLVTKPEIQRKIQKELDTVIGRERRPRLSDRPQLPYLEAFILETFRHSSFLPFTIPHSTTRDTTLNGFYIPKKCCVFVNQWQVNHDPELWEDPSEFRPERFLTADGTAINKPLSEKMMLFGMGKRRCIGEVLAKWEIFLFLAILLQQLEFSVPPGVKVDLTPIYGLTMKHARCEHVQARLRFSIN
CYP2C19, sequence (P33261 whole entry): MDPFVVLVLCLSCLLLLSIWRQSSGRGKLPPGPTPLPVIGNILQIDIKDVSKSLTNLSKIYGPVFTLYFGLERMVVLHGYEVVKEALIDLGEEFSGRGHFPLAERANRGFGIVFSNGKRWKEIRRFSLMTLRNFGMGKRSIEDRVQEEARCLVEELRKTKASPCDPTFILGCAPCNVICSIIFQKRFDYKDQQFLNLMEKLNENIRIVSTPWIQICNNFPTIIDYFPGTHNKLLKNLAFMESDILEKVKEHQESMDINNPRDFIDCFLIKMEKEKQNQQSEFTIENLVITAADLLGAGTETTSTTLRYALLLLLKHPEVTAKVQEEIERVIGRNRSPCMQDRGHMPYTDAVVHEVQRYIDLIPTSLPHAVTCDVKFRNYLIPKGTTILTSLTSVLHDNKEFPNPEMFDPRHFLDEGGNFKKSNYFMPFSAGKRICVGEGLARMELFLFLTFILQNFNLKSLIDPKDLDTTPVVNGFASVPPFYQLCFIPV

IC50 at 10 min (CYP1A2) [µM] | Activity [1] | Activity [2] | half-life at 1 µM [3] [h] | remaining at 1 h, 1 µM [4] [%] | Papp A→B at 1.5 h, 5 µM [5] [×10⁻⁶ cm/s] | clearance (Rattus norvegicus) [%] | IC50 at 10 min (CYP2C9) [µM] | IC50 at 40 min (CYP2C19) [µM] | IC50 at 10 min (CYP2D6) [µM] | IC50 at 10 min (CYP3A) [µM] | pKi (Adenosine receptor A1) | Activity [6] | SMILES | pIC50 (HepG2) | inhibition at 2 h, 3 µM (hERG (KCNH2)) [%]
> 50 | inactive | inactive | > 1 | 89 | 3.7 | 60 to 65 | > 50 | > 50 | > 50 | > 50 | – | – | CCN(CC)C1CCC(C)(C(=O)Nc2nc3c(OC)ccc(N4CCOCC4)c3s2)CC1 (centres undefined) | < 4.00 | –
– | – | – | – | – | – | – | – | – | – | – | 5.70 | inactive | COc1ccc(N2CCOCC2)c2sc(NC(=O)C(C)(C)Oc3ccc(F)cc3)nc12 | – | < 5
> 25 | inactive | inactive | > 1 | 88 | 12.2 | 60 to 65 | > 25 | > 25 | > 25 | > 25 | – | – | COc1ccc(N2CCOCC2)c2sc(NC(=O)C3(C)CCC(C)(O)CC3)nc12 (centres undefined) | < 4.00 | –
– | – | – | – | – | – | – | – | – | – | – | – | inactive | COc1ccc(N2CCOCC2)c2sc(NC(=O)C(C)(C)Oc3ccc(F)c(F)c3)nc12 | – | < 5
